Measurements from ChEMBL document CHEMBL1125330, “N-substituted pyrazino[2,3-c][1,2,6]thiadiazine 2,2-dioxides. A new class of diuretics” (J Med Chem, 1992).

Tests used:
Rattus norvegicus [1] = assay: Dose required to produce an excretion of 2 mequiv of Na+/kg bw/6h vs control groups; assay type: functional
Procedure, shortened: (§1)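 Male Sprague-Dawley rats (HC/CFY, 175-200 g), fasted and water-deprived 18 h before and during the test. Compound dosed by gavage in 1% carboxymethyl cellulose/0.1% Tween 80, then water load 2.5 mL/100 g bw po. Urine collected 6 h in metabolic cages; Na+ by flame photometry. Effective doses vs vehicle controls derived by linear regression of dose-response data.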

Rattus norvegicus [2] = assay: Mean potassium excretion in rats when compound administered at 10 mg/kg po and vehicle dosed at 37.13 umol/kg; assay type: ADME, organism-based; parameters: dose 10 mg/kg, route oral; details: in vivo
Procedure, shortened: (§2)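 Male Sprague-Dawley rats (HC/CFY, 175-200 g), no food or water for 18 h before and during the test. Single gavage dose (2.5-160 mg/kg; vehicle 1% carboxymethyl cellulose/0.1% Tween 80, 0.5 mL/100 g bw), then distilled water 2.5 mL/100 g bw po. Individual metabolic cages, 6 h urine. K+ by flame photometry, Cl- colorimetric, as mequiv/6 h/kg bw; unpaired Student t-test vs control.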

Rattus norvegicus [3] = organism: Rattus norvegicus; assay: Dose required to produce increase in 200 % in urine production vs control groups; assay type: functional; procedure, shortened: as §1
Rattus norvegicus [4] = assay: Mean urinary output in rats when compound administered at 0 mg/kg po and vehicle dosed at 0 umol/kg; assay type: ADME, organism-based, Urine; parameters: dose 0 mg/kg, route oral; details: in vivo
Procedure, shortened: (§3)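 Water-loaded male Sprague-Dawley rats (HC/CFY, 175-200 g) fasted and without water for 18 h. Oral gavage of 2.5-160 mg/kg in 1% CMC with 0.1% Tween 80, then distilled water 2.5 mL/100 g po. Urine collected 6 h in metabolic cages, mean output in mL/6 h/kg bw. Unpaired Student t-test against vehicle; dose-response by linear regression.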

Rattus norvegicus [5] = assay: Mean potassium excretion in rats when compound administered at 20 mg/kg po and vehicle dosed at 74.26 umol/kg; assay type: ADME, organism-based; parameters: dose 20 mg/kg, route oral; details: in vivo; procedure, shortened: as §2
Rattus norvegicus [6] = assay: Mean sodium excretion in rats when compound administered at 20 mg/kg po and vehicle dosed at 74.26 umol/kg; assay type: ADME, organism-based; parameters: dose 20 mg/kg, route oral; details: in vivo
Procedure, shortened: (§4)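 Male Sprague-Dawley rats (HC/CFY, 175-200 g) fasted and water-deprived 18 h before and during the test. Dosed by gavage at 2.5-160 mg/kg in 1% carboxymethyl cellulose/0.1% Tween 80, 0.5 mL/100 g bw. Immediately hydrated with water (2.5 mL/100 g bw, po). Urine collected 6 h in metabolic cages; Na+ and K+ by flame photometry; mean mequiv/6 h/kg bw; nonpaired Student t-test.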

Rattus norvegicus [7] = assay: Urinary sodium 1 hr after the compound was administered 100 mg/kg po in rat; assay type: ADME, organism-based, Urine; parameters: dose 100 mg/kg, route oral; details: in vivo
Procedure, shortened: (§5)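 Onset and duration study in fasted, water-loaded male Sprague-Dawley rats housed two per metabolic cage, six pairs per group. Single oral dose given, then water 2.5 mL/100 g po. Urine volume and sodium (flame photometry) measured over 0-1, 1-2, 2-3, 3-4 and 4-6 h intervals. Mean values compared with vehicle by Student t-test.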

[8] = Acute toxicity in mice when given po; assay type: organism-based; details: mouse, in vivo, read-out: DL50 (the source's name)
Procedure, shortened: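 Male Swiss mice (SPF, HC/CFLP strain, 20–25 g), oral dosing; mortality followed over 15 days; LD50 derived by the Litchfield and Wilcoxon method.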

Rattus norvegicus [9] = assay: Urinary sodium 6 hr after the compound was administered 100 mg/kg po in rat; assay type: ADME, organism-based, Urine; parameters: dose 100 mg/kg, route oral; details: in vivo; procedure, shortened: as §5
Rattus norvegicus [10] = assay: Mean sodium excretion in rats when compound administered at 0 mg/kg po and vehicle dosed at 0 umol/kg; assay type: ADME, organism-based; parameters: dose 0 mg/kg, route oral; details: in vivo; procedure, shortened: as §4
Rattus norvegicus [11] = organism: Rattus norvegicus; assay: Mean sodium excretion in rats (Control/Drug treatment value); value 0.35/2.88; assay type: ADME, organism-based; details: in vivo
Rattus norvegicus [12] = assay: Mean potassium excretion in rats when compound administered at 2.5 mg/kg po and vehicle dosed at 9.28 umol/kg; assay type: ADME, organism-based; parameters: dose 2.5 mg/kg, route oral; details: in vivo; procedure, shortened: as §2
Rattus norvegicus [13] = assay: Mean urinary output in rats when compound administered at 40 mg/kg po and vehicle dosed at 148.52 umol/kg; assay type: ADME, organism-based, Urine; parameters: dose 40 mg/kg, route oral; details: in vivo; procedure, shortened: as §3
Rattus norvegicus [14] = assay: Mean potassium excretion in rats when compound administered at 80 mg/kg po and vehicle dosed at 297.03 umol/kg; assay type: ADME, organism-based; parameters: dose 80 mg/kg, route oral; details: in vivo; procedure, shortened: as §4
Rattus norvegicus [15] = assay: Mean Chlorine excretion in rats when compound administered at 10 mg/kg po and vehicle dosed at 37.13 umol/kg; assay type: ADME, organism-based; parameters: dose 10 mg/kg, route oral; details: in vivo; procedure, shortened: as §2
Rattus norvegicus [16] = assay: Mean Chlorine excretion in rats when compound administered at 160 mg/kg po and vehicle dosed at 594.07 umol/kg; assay type: ADME, organism-based; parameters: dose 160 mg/kg, route oral; details: in vivo; procedure, shortened: as §2
Rattus norvegicus [17] = assay: Mean Chlorine excretion in rats when compound administered at 40 mg/kg po and vehicle dosed at 148.52 umol/kg; assay type: ADME, organism-based; parameters: dose 40 mg/kg, route oral; details: in vivo; procedure, shortened: as §2
Rattus norvegicus [18] = assay: Urinary sodium 2 hr after the compound was administered 100 mg/kg po in rat; assay type: ADME, organism-based, Urine; parameters: dose 100 mg/kg, route oral; details: in vivo; procedure, shortened: as §5
Rattus norvegicus [19] = assay: Mean urinary output in rats when compound administered at 160 mg/kg po and vehicle dosed at 594.07 umol/kg; assay type: ADME, organism-based, Urine; parameters: dose 160 mg/kg, route oral; details: in vivo; procedure, shortened: as §3

SMILES: CCc1nc2c(nc1C)C(N)=NS(=O)(=O)N2CC
- ED2 (Rattus norvegicus [1]): 14.62 mg/kg
- K (Rattus norvegicus [2]): 0.72 m equiv 6hr-1 kg-1 (body weight)-1
- ED200 (Rattus norvegicus [3]): 87.61 mg/kg
- V (Rattus norvegicus [4]): 21.96 ml 6hr-1 (kg of body weight)-1
- K (Rattus norvegicus [5]): 0.63 m equiv 6hr-1 kg-1 (body weight)-1
- Na (Rattus norvegicus [6]): 1.7 m equiv 6hr-1 kg-1 (body weight)-1
- Urinary Na+ (Rattus norvegicus [7]): 0.15 m equiv
- LD50 [8]: 1840 mg/kg
- Urinary Na+ (Rattus norvegicus [9]): 0.16 m equiv
- Na (Rattus norvegicus [10]): 0.43 m equiv 6hr-1 kg-1 (body weight)-1
- Na (Rattus norvegicus [11]): 8.2
- K (Rattus norvegicus [12]): 0.46 m equiv 6hr-1 kg-1 (body weight)-1
- V (Rattus norvegicus [13]): 59.12 ml 6hr-1 (kg of body weight)-1
- K (Rattus norvegicus [14]): 2.06 m equiv 6hr-1 kg-1 (body weight)-1
- Cl- (Rattus norvegicus [15]): 2.67 m equiv 6hr-1 kg-1 (body weight)-1
- Cl- (Rattus norvegicus [16]): 9.28 m equiv 6hr-1 kg-1 (body weight)-1
- Cl- (Rattus norvegicus [17]): 6.37 m equiv 6hr-1 kg-1 (body weight)-1
- Urinary Na+ (Rattus norvegicus [18]): 0.67 m equiv
- V (Rattus norvegicus [19]): 74.26 ml 6hr-1 (kg of body weight)-1
